Measurements reported in ChEMBL document CHEMBL5724801, “EUbOPEN Chemogenomics Library - Multiplex” (2024).
Values joined by “and” are separate entries in the source; they are usually repeats but may differ in a detail not shown here. Equal values may be shown once.

Tested on: U2OS
Experiment: Multiplex assay against U2OS
Type: toxicity, cell-based
Conditions: human
Method in brief: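 Imaging took place on a CQ1 microscope at 37°C and 5% CO2 once compound had been added to live cells stained at seeding with Hoechst33342, BioTracker Green Microtubule Cytoskeleton Dye, MitoTracker Red and Annexin V Alexa Fluor 680. CellPathfinder machine-learning gating classed cells as Hoechst high-intensity objects or normal cells, classed normal cells as having healthy, pyknosed or fragmented nuclei, and classed pyknosed cells as mitotic or apoptotic. Tubulin, mitochondrial-mass and membrane-permeability phenotypes are per cents of the healthy-nucleus cells.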

[1] = 12 h, 1 µM, compound concentration 1 uM
[2] = 12 h, 10 µM, compound concentration 10 uM
[3] = 24 h, 1 µM, compound concentration 1 uM
[4] = 24 h, 10 µM, compound concentration 10 uM
[5] = 48 h, 1 µM, compound concentration 1 uM
[6] = 48 h, 10 µM, compound concentration 10 uM

CN1CC[C@@]23CCCC[C@@H]2[C@@H]1Cc1ccc(O)cc13.O=C(O)C(O)C(O)C(=O)O
Population Apoptotic (%) [1]: 38.64% and 62.96%
Population Fragmented Nuclei (%) [1]: 1.53% and 2.17%
Population Healthy Nuclei (%) [1]: 88.86% and 78.26%
Population Hoechst High Intensity Objects (%) [1]: 1.51% and 0%
Population Membrane Permeable-Phenotype (%) [1]: 1.23% and 1.85%
Population Mitochondria Different-Phenotype (%) [1]: 0% and 11.11%
Population Mitotic Cells (%) [1]: 61.36% and 37.04%
Population Normal (%) [1]: 98.49% and 100%
Population Pyknosed Nuclei (%) [1]: 9.61% and 19.57%
Population Tubulin-Different-Phenotype (%) [1]: 0%
Population Apoptotic (%) [2]: 33.33% and 60%
Population Healthy Nuclei (%) [2]: 88.89% and 58.2%
Population Hoechst High Intensity Objects (%) [2]: 0%
Population Membrane Permeable-Phenotype (%) [2]: 1.19% and 4.7%
Population Mitochondria Different-Phenotype (%) [2]: 0.89% and 6.71%
Population Mitotic Cells (%) [2]: 66.67% and 40%
Population Normal (%) [2]: 100%
Population Pyknosed Nuclei (%) [2]: 9.52% and 5.86%
Population Tubulin-Different-Phenotype (%) [2]: 1.49% and 0.67%
Total Cell Count [2]: 378 and 256
Population Apoptotic (%) [3]: 53.33% and 66.67%
Population Fragmented Nuclei (%) [3]: 1.7% and 1.75%
Population Healthy Nuclei (%) [3]: 91.36% and 85.96%
Population Hoechst High Intensity Objects (%) [3]: 1.22% and 0%
Population Membrane Permeable-Phenotype (%) [3]: 0.68% and 2.72%
Population Mitotic Cells (%) [3]: 46.67% and 33.33%
Population Normal (%) [3]: 98.78% and 100%
Population Pyknosed Nuclei (%) [3]: 6.94% and 12.28%
Population Tubulin-Different-Phenotype (%) [3]: 0.51% and 0.68%
Population Apoptotic (%) [4]: 32.2% and 38.89%
Population Healthy Nuclei (%) [4]: 87.76% and 63.54%
Population Hoechst High Intensity Objects (%) [4]: 0%
Population Membrane Permeable-Phenotype (%) [4]: 1.07% and 3.28%
Population Mitochondria Different-Phenotype (%) [4]: 0.43% and 3.83%
Population Mitotic Cells (%) [4]: 67.8% and 61.11%
Population Normal (%) [4]: 100%
Population Pyknosed Nuclei (%) [4]: 11.11% and 6.25%
Population Tubulin-Different-Phenotype (%) [4]: 1.07% and 1.09%
Total Cell Count [4]: 531 and 288
Population Apoptotic (%) [5]: 45.92% and 51.61%
Population Fragmented Nuclei (%) [5]: 4.22% and 1.42%
Population Healthy Nuclei (%) [5]: 87.82% and 87.54%
Population Hoechst High Intensity Objects (%) [5]: 0.88% and 0%
Population Membrane Permeable-Phenotype (%) [5]: 0.55% and 2.44%
Population Mitochondria Different-Phenotype (%) [5]: 0.09% and 6.91%
Population Mitotic Cells (%) [5]: 54.08% and 48.39%
Population Normal (%) [5]: 99.12% and 100%
Population Pyknosed Nuclei (%) [5]: 7.95% and 11.03%
Population Tubulin-Different-Phenotype (%) [5]: 0.37% and 1.22%
Population Apoptotic (%) [6]: 45.36% and 57.14%
Population Healthy Nuclei (%) [6]: 87.24% and 75.39%
Population Hoechst High Intensity Objects (%) [6]: 0.1% and 0%
Population Membrane Permeable-Phenotype (%) [6]: 0.68% and 1.72%
Population Mitochondria Different-Phenotype (%) [6]: 0.34% and 3.09%
Population Mitotic Cells (%) [6]: 54.64% and 42.86%
Population Normal (%) [6]: 99.9% and 100%
Population Pyknosed Nuclei (%) [6]: 9.59% and 7.25%
Population Tubulin-Different-Phenotype (%) [6]: 0.45% and 0.34%
Total Cell Count [6]: 1012 and 386

CCn1c(-c2nonc2N)nc2c(C#CC(C)(C)O)ncc(OCC3CCCNC3)c21 (configuration not stated)
Population Apoptotic (%) [1]: 30.23% and 52.17%
Population Fragmented Nuclei (%) [1]: 3.38% and 1.86%
Population Healthy Nuclei (%) [1]: 85.45% and 83.85%
Population Hoechst High Intensity Objects (%) [1]: 0%
Population Membrane Permeable-Phenotype (%) [1]: 1.22% and 1.48%
Population Mitochondria Different-Phenotype (%) [1]: 0% and 5.93%
Population Mitotic Cells (%) [1]: 69.77% and 47.83%
Population Normal (%) [1]: 100%
Population Pyknosed Nuclei (%) [1]: 11.17% and 14.29%
Population Tubulin-Different-Phenotype (%) [1]: 0.91% and 0.74%
Total Cell Count [1]: 385 and 161
Population Apoptotic (%) [2]: 37.04% and 27.91%
Population Fragmented Nuclei (%) [2]: 2.62% and 8.28%
Population Healthy Nuclei (%) [2]: 83.2% and 64.33%
Population Hoechst High Intensity Objects (%) [2]: 0%
Population Membrane Permeable-Phenotype (%) [2]: 0.95% and 4.95%
Population Mitotic Cells (%) [2]: 62.96% and 72.09%
Population Normal (%) [2]: 100%
Population Pyknosed Nuclei (%) [2]: 14.17% and 27.39%
Population Tubulin-Different-Phenotype (%) [2]: 2.52% and 4.95%
Total Cell Count [2]: 381 and 157
Population Apoptotic (%) [3]: 38.6% and 42.86%
Population Fragmented Nuclei (%) [3]: 2.16% and 1.54%
Population Healthy Nuclei (%) [3]: 86.64% and 84.1%
Population Hoechst High Intensity Objects (%) [3]: 0.2% and 0.51%
Population Membrane Permeable-Phenotype (%) [3]: 0.68% and 5.49%
Population Mitochondria Different-Phenotype (%) [3]: 0.23% and 1.83%
Population Mitotic Cells (%) [3]: 61.4% and 57.14%
Population Normal (%) [3]: 99.8% and 99.49%
Population Pyknosed Nuclei (%) [3]: 11.2% and 14.36%
Population Tubulin-Different-Phenotype (%) [3]: 1.36% and 0%
Total Cell Count [3]: 510 and 196
Population Apoptotic (%) [4]: 44.32% and 50%
Population Fragmented Nuclei (%) [4]: 2.7% and 7.78%
Population Healthy Nuclei (%) [4]: 77.53% and 56.67%
Population Hoechst High Intensity Objects (%) [4]: 0%
Population Membrane Permeable-Phenotype (%) [4]: 0.29% and 0.98%
Population Mitotic Cells (%) [4]: 55.68% and 50%
Population Normal (%) [4]: 100%
Population Pyknosed Nuclei (%) [4]: 19.78% and 35.56%
Population Tubulin-Different-Phenotype (%) [4]: 3.48% and 3.92%
Total Cell Count [4]: 445 and 180
Population Apoptotic (%) [5]: 50% and 45.16%
Population Fragmented Nuclei (%) [5]: 2.09% and 2.15%
Population Healthy Nuclei (%) [5]: 90.19% and 88.34%
Population Hoechst High Intensity Objects (%) [5]: 0%
Population Membrane Permeable-Phenotype (%) [5]: 1.22% and 1.39%
Population Mitochondria Different-Phenotype (%) [5]: 0% and 4.51%
Population Mitotic Cells (%) [5]: 50% and 54.84%
Population Normal (%) [5]: 100%
Population Pyknosed Nuclei (%) [5]: 7.72% and 9.51%
Population Tubulin-Different-Phenotype (%) [5]: 0.49% and 1.04%
Total Cell Count [5]: 907 and 326
Population Apoptotic (%) [6]: 65.03% and 83.08%
Population Fragmented Nuclei (%) [6]: 6.86% and 8.16%
Population Healthy Nuclei (%) [6]: 71.34% and 58.67%
Population Hoechst High Intensity Objects (%) [6]: 0%
Population Membrane Permeable-Phenotype (%) [6]: 1.71% and 7.83%
Population Mitochondria Different-Phenotype (%) [6]: 0.64% and 7.83%
Population Mitotic Cells (%) [6]: 34.97% and 16.92%
Population Normal (%) [6]: 100%
Population Pyknosed Nuclei (%) [6]: 21.8% and 33.16%
Population Tubulin-Different-Phenotype (%) [6]: 2.56% and 7.83%

CCn1c(-c2ccncc2)cc2c1CCNC2=O
Population Apoptotic (%) [1]: 53.12% and 58.33%
Population Fragmented Nuclei (%) [1]: 2.21% and 6.71%
Population Healthy Nuclei (%) [1]: 88.95% and 78.66%
Population Hoechst High Intensity Objects (%) [1]: 0%
Population Membrane Permeable-Phenotype (%) [1]: 0.93% and 4.65%
Population Mitochondria Different-Phenotype (%) [1]: 0.31% and 6.98%
Population Mitotic Cells (%) [1]: 46.88% and 41.67%
Population Normal (%) [1]: 100%
Population Pyknosed Nuclei (%) [1]: 8.84% and 14.63%
Population Tubulin-Different-Phenotype (%) [1]: 1.24% and 3.88%
Total Cell Count [1]: 362 and 164
Population Apoptotic (%) [2]: 43.94% and 36.59%
Population Fragmented Nuclei (%) [2]: 4.31% and 5.7%
Population Healthy Nuclei (%) [2]: 69.8% and 68.35%
Population Hoechst High Intensity Objects (%) [2]: 0%
Population Membrane Permeable-Phenotype (%) [2]: 3.93% and 8.33%
Population Mitochondria Different-Phenotype (%) [2]: 0% and 6.48%
Population Mitotic Cells (%) [2]: 56.06% and 63.41%
Population Normal (%) [2]: 100%
Population Pyknosed Nuclei (%) [2]: 25.88% and 25.95%
Population Tubulin-Different-Phenotype (%) [2]: 2.25% and 1.85%
Total Cell Count [2]: 255 and 158
Population Apoptotic (%) [3]: 59.26% and 60%
Population Fragmented Nuclei (%) [3]: 3.6% and 7.14%
Population Healthy Nuclei (%) [3]: 75.58% and 63.1%
Population Hoechst High Intensity Objects (%) [3]: 0%
Population Membrane Permeable-Phenotype (%) [3]: 1.02% and 6.6%
Population Mitochondria Different-Phenotype (%) [3]: 0% and 13.21%
Population Mitotic Cells (%) [3]: 40.74% and 40%
Population Normal (%) [3]: 100%
Population Pyknosed Nuclei (%) [3]: 20.82% and 29.76%
Population Tubulin-Different-Phenotype (%) [3]: 1.02% and 5.66%
Total Cell Count [3]: 389 and 168
Population Apoptotic (%) [4]: 46.96% and 46.84%
Population Fragmented Nuclei (%) [4]: 11.97% and 16.77%
Population Healthy Nuclei (%) [4]: 43.63% and 34.16%
Population Hoechst High Intensity Objects (%) [4]: 0%
Population Membrane Permeable-Phenotype (%) [4]: 1.77% and 9.09%
Population Mitochondria Different-Phenotype (%) [4]: 0% and 9.09%
Population Mitotic Cells (%) [4]: 53.04% and 53.16%
Population Normal (%) [4]: 100%
Population Pyknosed Nuclei (%) [4]: 44.4% and 49.07%
Population Tubulin-Different-Phenotype (%) [4]: 3.54% and 5.45%
Total Cell Count [4]: 259 and 161
Population Apoptotic (%) [5]: 67.24% and 64.84%
Population Fragmented Nuclei (%) [5]: 5.9% and 9.91%
Population Healthy Nuclei (%) [5]: 56.11% and 49.1%
Population Hoechst High Intensity Objects (%) [5]: 0%
Population Membrane Permeable-Phenotype (%) [5]: 3.5% and 6.42%
Population Mitochondria Different-Phenotype (%) [5]: 0% and 4.59%
Population Mitotic Cells (%) [5]: 32.76% and 35.16%
Population Normal (%) [5]: 100%
Population Pyknosed Nuclei (%) [5]: 37.99% and 40.99%
Population Tubulin-Different-Phenotype (%) [5]: 7.39% and 6.42%
Total Cell Count [5]: 458 and 222
Population Apoptotic (%) [6]: 66.29% and 76.67%
Population Fragmented Nuclei (%) [6]: 10.3% and 11.18%
Population Healthy Nuclei (%) [6]: 14.59% and 9.87%
Population Hoechst High Intensity Objects (%) [6]: 0% and 0.65%
Population Mitochondria Different-Phenotype (%) [6]: 0%
Population Mitotic Cells (%) [6]: 33.71% and 23.33%
Population Normal (%) [6]: 100% and 99.35%
Population Pyknosed Nuclei (%) [6]: 75.11% and 78.95%
Population Tubulin-Different-Phenotype (%) [6]: 23.53% and 26.67%
Total Cell Count [6]: 233 and 153
